Bioassay records deposited in PubChem by several laboratories.
Shown are actives, neighbours in structure and some others; about 1.8% of the full set was active somewhere.
UHRF1 binding: UHRF1 methyl-DNA binding inhibition; hit rate 0.75% among 370,000; Q96T88; UHRF1 binding to methylated oligo, TR-FRET; inhibition, % at 4.4 µM; in the data active = inhibition above about 21%;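 also: UHRF1 SRA domain binding a hemimethylated CpG hairpin DNA probe; 0% = median of test compound wells and 100% = reference inhibitor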
NSD2 HMT inh: blocks human histone methyltransferase NSD2 | NSD2 peptide methylation, AlphaScreen, 120 min | inhibition, % at 12.5 µM | hit rate 0.54% among 310,000 | AID 743445; in the data active = inhibition above about 50%
CASP6 VEID inh: inhibitors of human caspase-6 | hit rate 0.53% among 350,000 | AID 686996 | purified caspase-6, Z-VEID-R110 cleavage fluorescence | inhibition, % at 12.5 µM | P55212;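 active = mean inhibition across replicates at least about 35%, with every replicate also reaching that limit, limit read from the data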;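 also: 0% = median of neutral control wells and 100% = no fluorescence left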
Target sequence (P55212 24-179 limits assumed): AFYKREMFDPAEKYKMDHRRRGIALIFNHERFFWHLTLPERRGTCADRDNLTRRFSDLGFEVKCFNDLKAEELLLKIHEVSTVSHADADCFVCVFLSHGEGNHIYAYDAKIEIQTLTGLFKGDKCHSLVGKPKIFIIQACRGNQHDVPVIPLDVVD
Target sequence (P55212 194-293 limits assumed): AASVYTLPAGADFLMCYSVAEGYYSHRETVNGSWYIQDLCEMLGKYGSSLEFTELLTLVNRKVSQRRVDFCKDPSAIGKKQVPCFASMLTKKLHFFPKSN
MBD2 inh: MBD2-methylated oligo binding inhibition; hit rate 0.31% among 370,000; AID 686964; inhibition, % at 4.4 µM; Q9UBB5; TR-FRET, MBD2 binding to methylated oligonucleotide; in the data active = inhibition above about 13%
TDP2 inh: blocks human TDP2 phosphodiesterase activity; O95551; AID 720702; inhibition, % at 12.8 µM; hit rate 0.34% among 370,000; recombinant TDP2, T5PNP hydrolysis, p-nitrophenol absorbance 415 nm;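 active = inhibition above the mean of all tested compounds plus 3 SD, set per campaign, cut at about 25% in these data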;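 also: 0% = DMSO with enzyme and 100% = buffer with substrate but no TDP2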
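Assay system: Recombinant human TDP2 | Quantity: 120 nM TDP2 per well | Incubation: 2 h at 37 °C | Signal: Epi absorbance | Evaluation: Percent inhibition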
LEDGF integ inh: blocks HIV-1 LEDGF/p75-dependent DNA integration; TR-FRET IN-LEDGF/p75 DNA integration, Eu/Cy5; inhibition, % at 3.7 µM; hit rate 0.64% among 370,000;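 active = inhibition above the screen-wide mean plus 3 SD, cut at about 13% in these data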;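 also: signal is the Cy5 over europium emission ratio at 671 and 618 nm; 0% = plate median of compound wells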
IN multimer up: counter-screen for LEDGF/p75 integration inhibitors: HIV-1 integrase multimerization activators. shares compounds with LEDGF integ inh. AID 1053131. activation, % at 7.7 µM. hit rate 17% among 2,000. TR-FRET HIV-1 integrase multimerization, biochemical; in the data active = activation above about 8.9%
TRFRET interf: counter-screen for LEDGF/p75 integration inhibitors: TR-FRET optical interference | shares compounds with LEDGF integ inh | TR-FRET optical interference counterscreen, HIV-1 IN multimerization | inhibition, % at 7.7 µM | 2,000 tested, under 10 active | AID 1053135;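 active = inhibition above the mean over all tested compounds plus 3 SD, which no compound reached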;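 also: 0% = integrase with antibodies and DMSO and 100% = antibodies without integrase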
LEDGF integ conf: LEDGF/p75-dependent HIV-1 integration inhibition, confirmation. shares compounds with LEDGF integ inh. TR-FRET LEDGF/p75-dependent HIV-1 integration, biochemical. inhibition, % at 3.7 µM. hit rate 36% among 2,000. AID 1053136; in the data active = inhibition above about 14%
* hit, by the source's call; x = no result given; ! = a repeat was not active.

SMILES | UHRF1 binding | NSD2 HMT inh | CASP6 VEID inh | MBD2 inh | TDP2 inh | LEDGF integ inh | IN multimer up | TRFRET interf | LEDGF integ conf
Oc1ccc(/C=N/N2CCCCC2)c(O)c1O | 12 | 21 | 39* | -2 | -11 | 28* | 5 | -16 | 25*
COC(=O)C1=NNC2C(=O)N(c3ccc(C)cc3)C(=O)C12 (stereo not drawn) | 2 | -3 | 1 | -2 | 12 | -2 | x | x | x
COC(=O)CSc1nnc(NC(=O)c2ccc3c(c2)OCO3)s1 | 0 | -1 | -4 | -5 | -6 | 25* | 0 | -1 | -13
CCOc1cc(CNc2ccc(N3CCCCC3)cc2)cc(Br)c1OCC(=O)NC(C)(C)C | -6 | 3 | x | -5 | 12 | 15* | 2 | -10 | 2
N#Cc1ccsc1NC(=O)CN1CCN(S(=O)(=O)c2ccccc2C(F)(F)F)CC1 | -1 | 0 | 1 | 1 | 0 | 79* | 1 | -7 | 2
O=C(CCN1C(=O)/C(=C\c2ccccc2F)SC1=S)Nc1ccc(C(=O)O)c(O)c1 | 2 | 27 | 14 | 2 | -18 | -1 | x | x | x
Oc1ccccc1/C=N/c1c(-c2ccco2)nc2ccccn12 | 4 | 15 | x | -8 | 6 | 20* | 3 | -13 | 4
CC(=O)Nc1cc2c(cc1[N+](=O)[O-])-c1ccccc1C2=NO | -4 | 0 | -1 | -8 | 4 | 15* | 0 | 1 | 1
C[C@H](O)C#Cc1ccc2c(c1)O[C@@H](CN(C)C(=O)c1ccccc1)[C@H](C)CN([C@@H](C)CO)S2(=O)=O | x | x | 1 | x | x | x | x | x | x
COCCN(CCOC)Cc1c(O)ccc2c1O/C(=C\c1ccco1)C2=O | 25* | 2 | 7 | 2 | 9 | 41* | 24* | -84 | 22*
C[C@@H]1CN([C@H](C)CO)S(=O)(=O)c2ccc(-c3cccnc3)cc2O[C@@H]1CN(C)C(=O)C1CCCCC1 | x | x | 4 | x | x | x | x | x | x
Cc1ccc(C(=O)ONc2ccc(N=NC(=O)c3ccccc3O)cc2)cc1 | -2 | 3 | x | 0 | -13 | 20* | 2 | -7 | -1
O=C1CSc2ccccc2N1Cc1ccc(F)cc1 | -3 | -2 | 2 | -1 | -4 | 38* | 1 | -5 | -5
C[C@@H]1NC(=O)N[C@@H]1CCCCCC(=O)O | -2 | x | 1 | -5 | 1 | 82* | -1 | 5 | 74*
Nc1ncnc2c1ncn2[C@@H]1O[C@H](COP(=O)(O)O)[C@@H](O)[C@H]1O | 0 | x | x | 1 | 13 | -5 | x | x | x
Cc1cccc(C)c1NC(=O)CCCN1CC(C)OC(C)C1 (stereo not drawn) | 3 | -2 | x | 0 | -7 | -5 | x | x | x
COc1ccc2c3c(n(C)c2c1)[C@H](CO)N(S(C)(=O)=O)CC31CN(C(=O)Nc2cccc(F)c2)C1 | x | x | -3 | x | x | x | x | x | x
Cc1nc2sc(C(c3ccco3)N3CCc4ccccc4C3)c(O)n2n1 (stereo not drawn) | 8 | x | x | -3 | -4 | 21* | 0 | 1 | 11
COc1ccc(CS(=O)(=O)CC(C)(O)c2ccc(Cl)cc2)cc1 (stereo not drawn) | -3 | -1 | -2 | -5 | 10 | 14* | 0 | -2 | 0
CCc1nc(NCc2cccs2)c2nnn(Cc3ccccc3)c2n1 | -2 | -1 | -3 | 3 | 3 | 16* | 0 | -1 | 8
